This sample holds only a part of the variants without activity.
B1: tRNA (parent)
chain: GUUCCGUUGGCGUAAUGGUAACGCGUCUCCCUCCUAAGGAGAAGACUGCGGGUUCGAGUCCCGUACGGAACG

Variants of: B1
Assay: yeast fitness relative to wild type (ratio to wild type); higher = fitter; tRNA-Arg(CCU), competitive growth, 37 C, YPD
How it was run: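 For this measurement, the tRNA-Arg(CCU) gene was varied by chemical synthesis at a 3% per-site mutation rate across 69 sites, and each variant was placed at the native genomic locus in Saccharomyces cerevisiae. The pooled strains went through a 24-hour competition in YPD at 37°C in six parallel replicates, with amplicons from start and end populations read by 100-nucleotide paired-end sequencing. Darwinian fitness relative to wild type followed from the change in each genotype's frequency. Genotypes needed ≥ 100 starting reads, and estimates < 0.5 were set to 0.5.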

Variant	yeast fitness
A40G G41A A42C A43G G44A A70U	≤ 0.5
A40U A45U G67C	0.582
A40U G67A A70C	0.572
A40G U64A	0.737
G41A C60G G63A A65G	0.529
A40G G48A	1.01
A40G G48C	0.866
A40G A69U	1.06
A40G G56A	0.998
A40G G44C A57G C60A	≤ 0.5
A40G G67A A69C	0.513
A40G C49G U59G G67C	0.706
A40U C55A G68U	≤ 0.5
G41A C60G G67A	0.534
G41A U47C	0.931
A40U C49U C62U A69G	0.904
A40U A65C A69U	0.699
G41C A42U	0.79
G41C A42C	0.565
A40G G68A	0.953
A40G G68C	0.709
G41C C60U U64G	≤ 0.5
A40G C46G U53G U64G	≤ 0.5
A40G C55U	0.663

Variant	yeast fitness
A40U A43G A65U	0.675
A40G C62U C66G A69C	≤ 0.5
G41C C55A A69U	≤ 0.5
G41C A43U U64C	0.959
A40U A43C G52A	0.667
A40U A43U C60U C62U C66U	≤ 0.5
A40U A42G C55A	≤ 0.5
G41A C60G C61U A65G	0.644
G41A A43G C66A	≤ 0.5
A40U U53C	0.735
G41A G48C A57U A65U C66A	≤ 0.5
G41C C55A A70G	0.551
G41A A43G C60U	0.507
G41C C49A A69U	0.544
G41C C49A G67A	≤ 0.5
A40G C55U G56A U64G A69U	≤ 0.5
G41A C60G U64C A65G	≤ 0.5
G41A C61A	0.742
G41C A69U A70G	0.537
G41C A69U A70U	0.629
G41A U54A	0.674
A40U G44C	0.954
A40G C62U C66A A70C	0.563
G41A C62A A70C	≤ 0.5

Variant	yeast fitness
A40G C46U U64C	0.607
A40U U53A C61U	≤ 0.5
A40G C46U C60G C66G	≤ 0.5
A40U G51C	0.518
G41A G63A	0.893
G41A G63C	0.715
A40G C49G	0.655
A40G U53A	0.654
G41C C62U A69C	0.619
A40G C61G	0.628
A40G C61U	0.741
A40U G63C	0.729
A40U G63A	0.721
G41A C62U A69U	0.619
A40G G58A A69U	1.04
G41A U59G A69C	≤ 0.5
A40U C62U	0.87
A40G C62U A65U	≤ 0.5
A40G C61U G68A	≤ 0.5
A40U A45G C60A	≤ 0.5
A40G G50A	0.944
G41A A42C A65C	0.565
G41A G67C	0.775
A40U A42C C66A	≤ 0.5

Variant	yeast fitness
A40U G44C U64C	0.944
A40U C66G	0.71
A40U C66U	0.904
G41C A57U U64C	≤ 0.5
A40G C46A C61U G67A	≤ 0.5
G41C C60G	0.695
A40G G52A G56U	≤ 0.5
G41A A45G G56A	0.582
G41A A42G	0.911
G41A A42C	0.726
A40G G44A U47C	0.571
A40U C49G A70U	0.535
G41A G67U A69C	≤ 0.5
G41A A43G	0.81
G41A U47A C49U U59C G67C A70U	0.532
G41A C55G C66U	≤ 0.5
A40U G68A	0.923
G41A C62A	0.777
G41A C62U	0.844
G41C C46A C55G	≤ 0.5
A40G C49U U59A	0.572
A40U A43C U59C	0.752
G41C C49A	0.572
G41A C46G G50A C62A	0.537

Variant	yeast fitness
A40U C55A	0.584
A40U C61U	0.783
G41A C49U A70U	0.708
A40U G52C C60G	≤ 0.5
G41C A42C C49U	≤ 0.5
G41C A43G U54A C66U	≤ 0.5
A40G U53A G63A	≤ 0.5
G41A A45U G58U C60A	0.583
A40G C46U U53G	≤ 0.5
A40G G48A G63A	0.774
A40U A42G G63A	0.511
G41A C46G G48A U54C C55U A70C	0.542
G41C C62A	0.713
A40U G48A U64G	0.631
G41C A57U G63A	0.567
A40U G52C	0.608
G41A G51A C66A	≤ 0.5
G41A A43G A70U	0.659
G41A A43G C60U A70C	0.542
G41C A43C A45U C49G U53G A69C	≤ 0.5
G41C C60U U64G G67A	≤ 0.5
G41C C61G A65C	≤ 0.5
G41C C66G	0.594
G41C C55A	0.617

Variant	yeast fitness
G41C C55U	0.787
G41A G44C C61G	≤ 0.5
A40G G51A C55U	0.556
A40U A65G A70U	0.591
A40G C55A C61U	≤ 0.5
A40U A70G	0.934
A40U A70C	0.941
A40U A70U	0.99
A40U U47C A69U	0.815
A40U A57G U59C U64G	≤ 0.5
A40G C62U	0.715
A40G C62A	0.641
A40U A42G	0.983
G41A A42U G50C A70G	≤ 0.5
A40G C60U	0.674
A40U U47C A65C	0.534
G41A G48C C49U G68A	≤ 0.5
G41C A45G G63A C66G G67C	≤ 0.5
A40U U64C A70U	0.727
A40U G52A C60U G63C	0.661
G41C A57G	0.883
G41C A57U	0.661
G41A A70U	0.977
G41A A70C	0.901

Variant	yeast fitness
A40U G67A	0.82
A40G C66U	0.792
G41C A43C C66A	0.699
G41A A45U U47A C62U A69U	≤ 0.5
A40U U54A	0.576
A40U U54C	0.802
A40U C60U	0.832
G41A G50A C60U C66G	≤ 0.5
A40U A45C	0.871
A40G G58C C61G A65C	≤ 0.5
A40G G41A C55U	≤ 0.5
A40G C46A	1.04
A40U C49U C61U A70G	≤ 0.5
A40G C61U A70U	0.612
A40G G48A A65C G67C	≤ 0.5
A40U C49U C62A C66A	≤ 0.5
G41A A57U C60A G68C	≤ 0.5
G41A U53G U59A C62G	≤ 0.5
A40U U64A	0.675
A40U G50C	0.726
A40U G50A	0.801
A40U U54C C62U	0.528
A40U G56A G58C	0.786

Source: the RNAGym collection of RNA variant scans (doi:10.1126/science.aae0568)
